Source: ChEMBL document CHEMBL1765042, “Utilization of nitrophenylphosphates and oxime-based ligation for the development of nanomolar affinity inhibitors of the Yersinia pestis outer protein H (YopH) phosphatase” (J Med Chem, 2011)
The source made the active and inactive calls. No cut-off for these calls is given here.

Key:
[1] = target: Secreted effector protein (Yersinia pestis, UniProt O68720); assay: Inhibition of Yersinia pestis outer protein H expressed in Escherichia coli after 15 to 20 mins
How it was run: (§1)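 YopH PTPase domain (residues 164–468) expressed in E. coli. Buffer: 25 mM HEPES pH 7.0–7.6, 50 mM NaCl, 2.5 mM EDTA, 5 mM DTT plus 1 mM fresh DTT, with BSA, no detergent. Inhibitor DMSO dilutions ran 400 to 0.032 μM. Substrate was pNPP (10 mM stock), incubated 25 °C for 15–20 min. pNPP hydrolysis was measured colorimetrically and IC50 came from a Boltzmann sigmoidal fit.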

Yersinia pestis = assay: Antimicrobial activity against pgm, pla deficient Yersinia pestis CO92 infected in human peripheral blood monocytes assessed as inhibition of intracellular bacterial growth at 10 uM after 16 hrs; assay type: functional, organism-based
[2] = Inhibition of Variola major virus phosphatase VH1
How it was run: (§2)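 Recombinant phosphatases: Variola major VH1, human DUSP-14, and catalytic domains of DUSP-22, PTP1B and LAR. Each was assayed by the same spectrophotometric pNPP hydrolysis method as YopH (HEPES pH 7.0–7.6, NaCl, EDTA, DTT, BSA buffer; 25 °C, 15–20 min). IC50 came from a Boltzmann sigmoidal fit.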

[3] = target: Secreted effector protein (Yersinia pestis) (UniProt O68720); assay: Inhibition of Yersinia pestis outer protein H expressed in Escherichia coli after 15 to 20 mins in presence of 0.01% TX-100
How it was run: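 YopH PTPase domain (residues 164–468, E. coli-expressed) run in a parallel independent pNPP hydrolysis assay with 0.01% Triton X-100 added. Buffer: 25 mM HEPES pH 7.0–7.6, 50 mM NaCl, 2.5 mM EDTA, DTT, BSA. Inhibitor DMSO dilutions ran 400 to 0.032 μM, incubated 25 °C for 15–20 min. IC50 came from a Boltzmann sigmoidal fit.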

[4] = target: Secreted effector protein (Yersinia pestis) (UniProt O68720); assay: Inhibition of Yersinia pestis outer protein H expressed in Escherichia coli after 15 to 20 mins in absence of 0.01% TX-100; how it was run: as §1
[5] = target: Tyrosine-protein phosphatase non-receptor type 1 (Homo sapiens, UniProt P18031); assay: Inhibition of human PTP1B; how it was run: as §2
Tyrosine-protein phosphatase non-receptor type 1, sequence (P18031 whole entry): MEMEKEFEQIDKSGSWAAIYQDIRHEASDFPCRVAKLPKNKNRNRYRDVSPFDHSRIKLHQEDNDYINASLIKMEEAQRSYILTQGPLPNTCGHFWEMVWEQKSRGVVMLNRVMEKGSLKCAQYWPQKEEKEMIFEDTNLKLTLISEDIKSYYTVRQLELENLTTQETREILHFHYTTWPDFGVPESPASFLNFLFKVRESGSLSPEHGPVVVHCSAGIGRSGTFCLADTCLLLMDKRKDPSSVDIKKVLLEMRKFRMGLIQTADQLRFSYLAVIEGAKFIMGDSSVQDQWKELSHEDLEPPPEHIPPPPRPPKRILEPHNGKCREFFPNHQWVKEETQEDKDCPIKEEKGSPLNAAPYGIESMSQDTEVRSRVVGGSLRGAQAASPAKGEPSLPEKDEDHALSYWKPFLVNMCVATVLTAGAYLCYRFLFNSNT

[6] = target: Receptor-type tyrosine-protein phosphatase F (Homo sapiens, UniProt P10586); assay: Inhibition of human leukocyte antigen related phosphatase; how it was run: as §2
Receptor-type tyrosine-protein phosphatase F, sequence (P10586 whole entry): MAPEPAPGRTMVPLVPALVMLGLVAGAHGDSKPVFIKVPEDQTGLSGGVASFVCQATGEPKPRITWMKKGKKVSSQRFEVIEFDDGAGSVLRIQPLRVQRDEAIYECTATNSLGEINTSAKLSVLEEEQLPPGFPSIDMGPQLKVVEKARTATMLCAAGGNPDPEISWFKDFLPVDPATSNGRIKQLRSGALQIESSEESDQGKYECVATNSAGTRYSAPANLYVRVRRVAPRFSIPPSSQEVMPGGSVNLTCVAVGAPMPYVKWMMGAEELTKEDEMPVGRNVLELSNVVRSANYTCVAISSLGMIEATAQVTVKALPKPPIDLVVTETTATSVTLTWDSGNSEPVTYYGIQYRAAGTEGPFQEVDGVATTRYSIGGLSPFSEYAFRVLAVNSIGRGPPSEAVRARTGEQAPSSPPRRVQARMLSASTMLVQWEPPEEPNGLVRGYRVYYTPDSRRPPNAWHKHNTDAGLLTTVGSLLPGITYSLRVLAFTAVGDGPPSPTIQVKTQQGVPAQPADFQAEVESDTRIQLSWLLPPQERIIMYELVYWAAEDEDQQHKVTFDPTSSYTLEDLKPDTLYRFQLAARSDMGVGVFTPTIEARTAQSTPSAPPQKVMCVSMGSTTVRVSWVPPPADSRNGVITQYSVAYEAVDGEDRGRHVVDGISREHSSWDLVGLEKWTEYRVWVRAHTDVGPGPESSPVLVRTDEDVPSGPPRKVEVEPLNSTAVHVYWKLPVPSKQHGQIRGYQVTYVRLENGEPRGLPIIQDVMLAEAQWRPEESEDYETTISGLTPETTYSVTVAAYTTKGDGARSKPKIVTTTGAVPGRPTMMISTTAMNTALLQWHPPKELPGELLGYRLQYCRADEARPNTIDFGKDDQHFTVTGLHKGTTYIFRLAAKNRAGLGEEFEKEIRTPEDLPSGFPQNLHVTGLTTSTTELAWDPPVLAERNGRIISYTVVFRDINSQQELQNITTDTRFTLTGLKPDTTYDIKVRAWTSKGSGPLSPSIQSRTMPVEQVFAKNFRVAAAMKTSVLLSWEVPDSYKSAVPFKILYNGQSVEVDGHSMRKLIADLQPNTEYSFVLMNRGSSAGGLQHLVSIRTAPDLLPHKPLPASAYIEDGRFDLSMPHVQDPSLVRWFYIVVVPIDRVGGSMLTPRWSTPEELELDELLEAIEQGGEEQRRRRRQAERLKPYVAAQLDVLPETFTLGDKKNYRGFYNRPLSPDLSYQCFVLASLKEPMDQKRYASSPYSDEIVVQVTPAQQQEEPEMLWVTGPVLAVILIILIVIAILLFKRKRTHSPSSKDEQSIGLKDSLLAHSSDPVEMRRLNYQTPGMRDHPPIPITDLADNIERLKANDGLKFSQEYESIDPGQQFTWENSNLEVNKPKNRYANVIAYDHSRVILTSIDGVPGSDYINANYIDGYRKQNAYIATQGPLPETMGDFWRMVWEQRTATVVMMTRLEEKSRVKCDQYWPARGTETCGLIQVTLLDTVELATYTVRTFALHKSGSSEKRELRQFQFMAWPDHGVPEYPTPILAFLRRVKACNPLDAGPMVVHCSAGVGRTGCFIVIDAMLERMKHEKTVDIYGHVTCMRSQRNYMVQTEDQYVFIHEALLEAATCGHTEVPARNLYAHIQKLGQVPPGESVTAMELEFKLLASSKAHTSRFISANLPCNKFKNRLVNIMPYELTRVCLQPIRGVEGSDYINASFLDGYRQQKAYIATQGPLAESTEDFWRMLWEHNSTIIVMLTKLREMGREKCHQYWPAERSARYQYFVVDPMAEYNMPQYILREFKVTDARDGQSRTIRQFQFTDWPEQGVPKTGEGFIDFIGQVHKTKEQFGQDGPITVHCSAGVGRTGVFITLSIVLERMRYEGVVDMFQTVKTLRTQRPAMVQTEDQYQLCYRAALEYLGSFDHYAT

[7] = target: Dual specificity protein phosphatase 14 (Homo sapiens, UniProt O95147); assay: Inhibition of human DUSP14; how it was run: as §2
Dual specificity protein phosphatase 14, sequence (O95147 whole entry): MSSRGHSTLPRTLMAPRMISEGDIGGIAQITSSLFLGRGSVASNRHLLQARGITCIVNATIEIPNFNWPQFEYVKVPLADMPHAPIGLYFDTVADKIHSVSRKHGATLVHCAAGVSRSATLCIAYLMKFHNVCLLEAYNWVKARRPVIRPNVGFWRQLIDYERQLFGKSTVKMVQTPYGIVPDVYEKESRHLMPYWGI

[8] = target: Dual specificity protein phosphatase 22 (Homo sapiens, UniProt Q9NRW4); assay: Inhibition of human DUSP22; how it was run: as §2
Dual specificity protein phosphatase 22, sequence (Q9NRW4 whole entry): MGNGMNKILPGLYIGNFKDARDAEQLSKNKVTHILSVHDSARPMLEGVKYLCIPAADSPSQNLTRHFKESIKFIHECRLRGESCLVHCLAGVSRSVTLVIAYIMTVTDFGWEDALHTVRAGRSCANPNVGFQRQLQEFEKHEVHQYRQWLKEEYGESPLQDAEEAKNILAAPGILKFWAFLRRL

J774 = assay: Cytotoxicity against mouse J774 cells assessed as cell viability by measuring ATP level at < 100 uM after 40 hrs; assay type: cell-based; conditions: j774, 40 h
How it was run: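 J774 mouse macrophages, 5 × 10^5 cells/well, in Eagle's MEM with 4 mM L-glutamine, 4500 mg/L glucose and 7.5% FBS, at 37 °C, 5% CO2. Compound was diluted from a 10 mM DMSO stock to final 0.1–100 μM (1% DMSO in all wells) and cells were cultured 40 h. Viability was read as cellular ATP content.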

[9] = substrate: C/C=N/OCc1cc(OP(=O)(O)O)ccc1[N+](=O)[O-]; conditions: Yersinia pestis
[10] = substrate: CC(C)(C)c1cc(OP(=O)(O)O)ccc1[N+](=O)[O-]; conditions: Yersinia pestis
[11] = substrate: CC(C)(C)c1ccc(OP(=O)(O)O)c([N+](=O)[O-])c1; conditions: Yersinia pestis
[12] = substrate: Cc1cc([N+](=O)[O-])ccc1OP(=O)(O)O; conditions: Yersinia pestis
[13] = substrate: Cc1cccc([N+](=O)[O-])c1OP(=O)(O)O; conditions: Yersinia pestis
[14] = substrate: NOCc1cc(OP(=O)(O)O)ccc1[N+](=O)[O-]; conditions: Yersinia pestis
[15] = substrate: NOCc1ccc(OP(=O)(O)O)c([N+](=O)[O-])c1; conditions: Yersinia pestis
[16] = substrate: O=[N+]([O-])c1cc(-c2ccccc2)ccc1OP(=O)(O)O; conditions: Yersinia pestis
[17] = substrate: O=[N+]([O-])c1ccc(OP(=O)(O)O)c(C2CCCCC2)c1; conditions: Yersinia pestis
[18] = substrate: O=[N+]([O-])c1ccc(OP(=O)(O)O)cc1; conditions: Yersinia pestis
[19] = substrate: O=[N+]([O-])c1ccc(OP(=O)(O)O)cc1-c1ccccc1; conditions: Yersinia pestis
[20] = substrate: O=[N+]([O-])c1cccc(C2CCCCC2)c1OP(=O)(O)O; conditions: Yersinia pestis

O=P(O)(O)C(F)(F)c1cccc(-c2ccc(CO/N=C/c3ccc(CO)o3)cc2)c1
IC50 [1]: 730 nM

O=P(O)(O)C(F)(F)c1cccc(-c2ccc(CO/N=C/c3ccco3)cc2)c1
IC50 [1]: 1200 nM

O=P(O)(O)C(F)(F)c1cccc(-c2ccc(CO/N=C/c3ccoc3)cc2)c1
IC50 [1]: 3690 nM

GENTAMICIN
inhibition (Yersinia pestis): Active

Cc1ccc(/C=N/OCc2ccc(-c3cccc(C(F)(F)P(=O)(O)O)c3)cc2)o1
IC50 [1]: 910 nM

O=C(O)c1ccc(/C=N/OCc2ccc(-c3cccc(C(F)(F)P(=O)(O)O)c3)cc2)o1
IC50 [2]: > 400000 nM
IC50 [1]: 190 nM
inhibition [3]: Active
inhibition [4]: Active
IC50 [5]: 2230 nM
IC50 [6]: > 400000 nM
IC50 [7]: > 400000 nM
IC50 [8]: > 400000 nM
Activity (J774): Non-toxic
inhibition (Yersinia pestis): Active

B1: Secreted effector protein (Yersinia pestis), O68720 (protein)
chain: MNLSLSDLHRQVSRLVQQESGDCTGKLRGNVAANKETTFQGLTIASGARESEKVFAQTVLSHVANVVLTQEDTAKLLQSTVKHNLNNYDLRSVGNGNSVLVSLRSDQMTLQDAKVLLEAALRQESGARGHVSSHSHSALHAPGTPVREGLRSHLDPRTPPLPPRERPHTSGHHGAGEARATAPSTVSPYGPEARAELSSRLTTLRNTLAPATNDPRYLQACGGEKLNRFRDIQCCRQTAVRADLNANYIQVGNTRTIACQYPLQSQLESHFRMLAENRTPVLAVLASSSEIANQRFGMPDYFRQSGTYGSITVESKMTQQVGLGDGIMADMYTLTIREAGQKTISVPVVHVGNWPDQTAVSSEVTKALASLVDQTAETKRNMYESKGSSAVGDDSKLRPVIHCRAGVGRTAQLIGAMCMNDSRNSQLSVEDMVSQMRVQRNGIMVQKDEQLDVLIKLAEGQGRPLLNS
Km [9]: 170 µM
Km [10]: 1140 µM
Km [11]: 470 µM
Km [12]: 650 µM
Km [13]: Not Active
Km [14]: 410 µM
Km [15]: 1130 µM
Km [16]: 150 µM
Km [17]: 260 µM
Km [18]: 600 µM
Km [19]: 80 µM
Km [20]: Not Active
